Compound activity from PubChem.
TRAIL sens C8 = caspase-8 TRAIL sensitization. NB7+C8 cells + TRAIL, ATPlite viability luminescence. AID 624354. inhibition (viability loss, TRAIL sensitization), % at 10 µM. 360,000 compounds, 1% hits;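 active means compounds causing at least 50% loss of cell viability in the single-dose screen, relative to plate controls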
PPC-1+TRAIL kill = kills PPC-1 cancer cells in the presence of TRAIL; PPC-1 cells + TRAIL, ATPLite viability luminescence; cell killing (% activity), % at 4 µM or 5 µM; 220,000 compounds, 0.41% hits;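 active means cell killing above 50% in the first pass at 4 µM, then a duplicate retest at 5 µM averaging 50% or more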
FLuc act counter = firefly luciferase counter-screen for stimulation assays; ATPlite luciferase biochemical, luminescence, 10 min; 0 = ATP-free wells, 1 = DMSO control; activation factor at 10 µM; 200,000 tested, under 10 active;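 active means luciferase activation factor, scaled between plate controls, of at least 2 with compound at 10 µM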
Target sequence (P08659 whole entry, looked up): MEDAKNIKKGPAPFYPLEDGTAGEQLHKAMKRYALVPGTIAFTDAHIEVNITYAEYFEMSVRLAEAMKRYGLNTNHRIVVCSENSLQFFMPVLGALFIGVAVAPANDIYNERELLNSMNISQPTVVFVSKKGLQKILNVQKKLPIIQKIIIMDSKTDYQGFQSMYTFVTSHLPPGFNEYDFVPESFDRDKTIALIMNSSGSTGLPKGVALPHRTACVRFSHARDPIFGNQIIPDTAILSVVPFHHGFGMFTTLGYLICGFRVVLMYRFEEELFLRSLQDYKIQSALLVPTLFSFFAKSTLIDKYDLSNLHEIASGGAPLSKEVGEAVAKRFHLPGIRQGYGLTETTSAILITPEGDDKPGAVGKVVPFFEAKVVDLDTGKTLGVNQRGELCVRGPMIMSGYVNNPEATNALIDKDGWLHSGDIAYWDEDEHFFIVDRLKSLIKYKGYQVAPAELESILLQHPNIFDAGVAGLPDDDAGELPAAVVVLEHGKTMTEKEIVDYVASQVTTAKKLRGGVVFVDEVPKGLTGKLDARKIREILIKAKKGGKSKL
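System: cell-free luciferase reagent; medium: PBS as buffer for the ATP substrate; doses: test compounds dosed from 2 mM stocks in 100% DMSO; incubation: 10 min, room temperature; measured by: luminescence from luciferase reaction; read-out: luciferase activation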
FLuc inhib CS = inhibits firefly luciferase, flagging false hits in luciferase inhibition screens; 200,000 compounds, 1.5% hits; AID 1006; ATPLite firefly luciferase biochemical luminescence, 10 min; inhibition, % at 10 µM; P08659;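 active means inhibition above about 50% when tested at 10 µM, limit read from the data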
A number is an active result; . = inactive; / = no result given. Most compounds without a hit are left out; they make up all but 1.6% or so of the library.

SMILES	TRAIL sens C8	PPC-1+TRAIL kill	FLuc act counter	FLuc inhib CS
CCNC(=S)NNC(=O)c1cc(-c2ccc(OC)cc2)nc2ccccc12	89	88	.	96
OC[C@H]1O[C@@H](n2cnc3c(NC4CCCC4)ncnc32)[C@H](O)[C@@H]1O	.	.	.	.
O=C(Nc1ccc(Cl)c(Cl)c1)N1CCOCC1	.	/	/	/
COc1ccccc1-c1noc(-c2ccncc2)n1	.	.	.	.
Cc1c(C(=O)/C=C/c2cccs2)oc2ccc(F)cc12	.	.	.	84.5
Cc1ccc(NC(=O)c2ccc3c(c2)OCCO3)nc1	74.3	/	/	/
COc1ccc(N=Cc2[nH]c3ccccc3c2O)cc1	.	.	.	86
Cc1ccc(NC(=O)c2ccc(NCCN)c([N+](=O)[O-])c2)cc1	.	.	.	.
CCCN(CC)c1ncnc2[nH]ncc12	.	/	/	/
O=[N+]([O-])/C=C/c1c(OCc2ccccc2)ccc2ccccc12	60	.	.	.
Nc1ccc2oc(-c3cc(Br)ccc3Cl)nc2c1	.	.	.	.
O=c1[nH]c(=S)[nH]c2c1C(c1ccc(Cl)cc1)OC(CCc1ccccc1)C2 (configuration not stated)	.	/	/	/
Cc1noc(C)c1C(=O)Nc1cccnc1	.	.	.	.
O=C1c2cccc3c([N+](=O)[O-])ccc(c23)C(=O)N1c1ccccn1	50.7	.	.	.
Cc1ccc2nc(-c3ccccc3)nn2c1	76.2	/	/	/
O=C1C(C=Nc2ccccc2O)=C(O)c2ccccc21	.	.	.	85
COc1ccc(C(=O)CSc2ccc(-c3ccccc3)nn2)cc1	.	.	.	.
COc1cccc(NC(=O)COC(=O)c2cc(S(=O)(=O)N3CCOCC3)ccc2C)c1	.	.	.	.
CC[C@@H](C)[C@H](CNC)NC[C@@H](Cc1cccc2ccccc12)NCCc1cccc(C(F)(F)F)c1	96	/	/	/
NC(=O)c1ccsc1NC(=O)COC(=O)c1c(F)cccc1Cl	.	/	/	/
Cc1c(C(=O)Nc2c(C)n(C)n(-c3ccccc3)c2=O)oc2ccccc12	.	.	.	.
O=C(CSC(=S)N1CCSCC1)c1ccccc1	.	.	.	68
COc1ccccc1NC(=S)NC(=O)c1c(-c2ccccc2Cl)noc1C	.	.	.	.
Cc1ccc(/C=C/C(=O)Nc2ccc(O)c3c(=O)cc(-c4ccccc4Cl)oc23)cc1	.	.	/	/
CC(=O)NCC(=O)OCC(=O)N1c2ccccc2Sc2ccccc21	.	.	.	.
SMILES	TRAIL sens C8	PPC-1+TRAIL kill	FLuc act counter	FLuc inhib CS
COC(=O)c1c(NC(=O)COc2ccc(Cl)cc2)sc2c1CC(C)(C)NC2(C)C	73	/	/	/
COc1ccc(CNc2nc3nc(C)cc(C)n3n2)cc1	.	.	.	.
O=C(OCn1ncc(Br)c(Br)c1=O)c1ccc(F)cc1	95	.	.	.
COc1ccc(-c2csc(NC(=S)NC(=O)/C=C/c3ccco3)n2)cc1Br	.	.	/	/
COc1cccc(-c2cc(C(=O)Nn3cnnc3)c3ccccc3n2)c1	52	.	.	82
COc1ccc(/C=C(/NC(=O)c2ccccc2)C(=O)N2CCC(C)CC2)cc1	.	/	/	/
Cn1nc(C(=O)Nc2ccc(S(=O)(=O)N3CCCCC3)cc2)ccc1=O	.	.	.	.
CCOc1cccc(/C=N/NC(=S)Nc2ccccc2[N+](=O)[O-])c1O	53	.	.	.
O=C(COc1ncnc2ccccc12)c1ccc(Cl)cc1	.	.	.	80.2
COc1cc(SC)ccc1C(=O)Nc1ccc(OCC(=O)N2CCOCC2)cc1	86	/	/	/
CN=c1scc(-c2ccccc2F)n1/N=C/c1ccc(O)c(O)c1O	84	.	.	98
Cc1ccnc(NC(=O)CCC(=O)c2cccs2)c1	79	/	/	/
Nc1ccc2oc(-c3ccccc3Cl)nc2c1	.	.	.	74.6
COc1ccccc1N=NC1C(=O)N(C(N)=S)N=C1C (configuration not stated)	.	/	/	/
CCOc1ccc2nc(NC(=O)c3cccc(-c4cc5ccccc5oc4=O)c3)sc2c1	71	.	.	.
CC1C(=O)CCC1(C(=O)O)c1ccccc1 (configuration not stated)	.	.	.	.
O=C(CSc1ccc2nnc(-c3ccccn3)n2n1)Nc1ccc2c(c1)OCCO2	.	.	.	.
CCCCn1c(SCC(=O)Nc2cc(NC(=O)c3ccco3)ccc2C)nc2ccccc2c1=O	.	.	.	.
COc1ccc(C2C(O)C(c3c[nH]c4ccccc34)=NN2C(=O)CCl)cc1 (configuration not stated)	96	/	/	/
CCc1nc(N)nc(N)c1-c1ccc(NCCN)c([N+](=O)[O-])c1	79.4	/	/	/
O=c1c2c(nc3cc(-c4ccc(F)cc4)[nH]n13)CCC2	.	.	.	51
c1ccc(-c2nc3ccccc3[nH]2)cc1	.	/	/	/
CCOc1cc(/C=N/N=C(/N)c2nonc2N)cc(Br)c1OCc1ccc(Cl)cc1	57	.	.	.
c1ccc(-c2cnc(-c3ccccc3)nc2)cc1	74.9	.	.	66.4
Cc1cc(NC(=O)c2ccccc2)sc1C	.	.	.	63.5
SMILES	TRAIL sens C8	PPC-1+TRAIL kill	FLuc act counter	FLuc inhib CS
Cc1ccccc1CS(=O)(=O)c1ncc(Cl)c(C(=O)Nc2ccc(F)cc2)n1	91.7	/	/	/
COc1ccc(S(=O)(=O)N(Cc2ccccc2)c2ccccc2C(=O)N2CCOCC2)cc1	.	/	/	/
O=C(Nc1cc([N+](=O)[O-])ccc1N1CCCC1)c1ccco1	.	.	.	.
O=C1C(C=NCc2ccncc2)=C(O)c2ccccc21	.	.	.	.
O=C(OCc1ccccc1)c1cnc(Cl)c(Cl)c1	.	/	/	/
C=CCn1c(C)cc(C(=O)COc2ncnc3sccc23)c1C	.	.	.	58.1
CCOc1cc(C(=O)NCCOC)cc(OCC)c1OCC	.	.	.	.
CC(=O)c1c(C)[nH]c(C(=O)Nc2nc(-c3ccc(Cl)cc3)cs2)c1C	.	.	.	.
C=CCOc1ccc(C2/C(=C(\O)c3ccc4c(c3)OCCO4)C(=O)C(=O)N2CCCN2CCOCC2)cc1 (configuration not stated)	.	/	/	/
